# Source: ChEMBL document CHEMBL4152190, “Microwave-assisted one-pot synthesis of new phenanthrene fused-tetrahydrodibenzo-acridinones as potential cytotoxic and apoptosis inducing agents” (Eur J Med Chem, 2018)
# Active and inactive are the calls of the source. The rule behind the calls is not given here.
# Experiments:
# [1] = system: SK-OV-3; test: Cell cycle arrest in human SKOV3 cells assessed as accumulation of cells at S phase at 0.2 uM after 24 hrs by propidium iodide staining-based flow cytometric analysis (reference value: 5%); format: functional
# Method in brief: (§1)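 SKOV-3 cells (1×10^6/well) exposed 24 h, trypsinised, washed in PBS, fixed in 70% ethanol 30 min at 4 °C, stained 15 min in the dark at room temperature with PBS containing propidium iodide, Triton X and DNase-free RNase A. DNA content read by flow cytometry (15,000 events per methods; legend cites 10,000 cells). G0/G1, S and G2/M percentages taken from instrument software.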
# [2] = system: SK-OV-3; test: Induction of apoptosis in human SKOV3 cells assessed as nuclear fragmentation at 0.1 to 0.5 uM after 24 hrs by […] staining-based fluorescence microscopic analysis; format: functional, cell-based
# Method in brief: (§2)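 SKOV-3 cells on coverslips (5×10^5/well), adhered 24 h, then exposed 24 h. Fixed in 4% formaldehyde 10 min at 4 °C, stained with […] (5 µg/mL) 30 min at room temperature, and nuclear morphology scored by fluorescence microscopy (ex 350/em 460 nm, 20×).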
# [3] = system: SK-OV-3; test: Induction of oxidative stress in human SKOV3 cells assessed as ROS generation by measuring fluorescence intensity at 0.1 to 0.5 uM after 24 hrs by carboxy-H2DCFDA dye-based flow cytometric analysis relative to untreated control; format: functional
# Method in brief: (§3)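 SKOV-3 cells (2×10^5/well) exposed 24 h, trypsinised, and loaded with 10 µM carboxy-H2DCFDA in PBS 15 min at room temperature in the dark. After washing, green DCF fluorescence was read by flow cytometry and expressed as % of control (100%).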
# [4] = system: SK-OV-3; test: Cell cycle arrest in human SKOV3 cells assessed as decrease in cells at G0/G1 phase at 0.1 to 0.5 uM after 24 hrs by propidium iodide staining-based flow cytometric analysis; format: functional; method in brief: as §1
# [5] = system: HEK-293T; test: Cytotoxicity against human HEK293T cells after 48 hrs by MTT assay; format: cell-based
# Method in brief: (§4)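 ATCC lines grown in DMEM or RPMI with 10% FBS and antibiotic-antimycotic, 37 °C, 5% CO2. Seeded at 3×10^4 cells/well, 24 h before dosing with vehicle (DMSO) controls. […] Cisplatin as reference.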
# [6] = species: Homo sapiens; test: Inhibition of F-actin polymerization in human SKOV3 cells assessed as induction of stress fibers disruption around nucleus at 0.1 to 0.5 uM after 24 hrs by rhodamine-phalloidin/[…] staining-based confocal fluorescence microscopic analysis; format: cell-based
# Method in brief: (§5)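 SKOV-3 cells (1×10^6/well) on coverslips, grown 24 h, then exposed 24 h. Washed, fixed in 4% paraformaldehyde in PBS, stained with rhodamine-phalloidin (F-actin) and […] (nuclei), mounted in anti-fade medium, and imaged by confocal microscopy at 20×.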
# [7] = system: SK-OV-3; test: Induction of oxidative stress in human SKOV3 cells assessed as ROS generation by measuring fluorescence intensity at 0.5 uM after 24 hrs by carboxy-H2DCFDA dye-based flow cytometric analysis (reference value: 100%); format: functional; method in brief: as §3
# [8] = system: SK-OV-3; test: Cell cycle arrest in human SKOV3 cells assessed as accumulation of cells at S phase at 0.1 uM after 24 hrs by propidium iodide staining-based flow cytometric analysis (reference value: 5%); format: functional; method in brief: as §1
# [9] = system: SK-OV-3; test: Induction of oxidative stress in human SKOV3 cells assessed as ROS generation by measuring fluorescence intensity at 0.2 uM after 24 hrs by carboxy-H2DCFDA dye-based flow cytometric analysis (reference value: 100%); format: functional; method in brief: as §3
# [10] = system: SK-OV-3; test: Induction of apoptosis in human SKOV3 cells assessed as increase in caspase3 activity at 0.2 uM using Ac-DEVDpNA as substrate pretreated for 24 hrs followed by substrate addition and measured for 2 hrs by colorimetric analysis relative to control; format: functional
# Method in brief: (§6)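 SKOV-3 cells (2×10^5/well) exposed 24 h, trypsinised, lysed 20 min, and lysate cleared at 15000 rpm for 10 min at 4 °C. Supernatant incubated with reaction buffer and Ac-DEVD-pNA 2 h at 37 °C, then read at 405 nm. Activity expressed as fold of untreated control (set to 1).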
# [11] = system: SK-OV-3; test: Cell cycle arrest in human SKOV3 cells assessed as accumulation of cells at G2/M phase at 0.1 uM after 24 hrs by propidium iodide staining-based flow cytometric analysis (reference value: 14.7%); format: functional; method in brief: as §1
# [12] = system: HeLa; test: Cytotoxicity against human HeLa cells after 48 hrs by MTT assay; format: functional, cell-based; method in brief: as §4
# [13] = Selectivity index, ratio of IC50 for cytotoxicity against human HEK293T cells to IC50 for cytotoxicity against human SKOV3 cells after 48 hrs by MTT assay; format: toxicity, cell-based; conditions: HEK293T cells versus SKOV3 cells, read-out: Ratio IC50
# [14] = system: HT-1080; test: Cytotoxicity against human HT1080 cells after 48 hrs by MTT assay; format: functional, cell-based; conditions: HT-1080, 48 h; method in brief: as §4
# [15] = system: SK-OV-3; test: Cell cycle arrest in human SKOV3 cells assessed as accumulation of cells at S phase at 0.5 uM after 24 hrs by propidium iodide staining-based flow cytometric analysis (reference value: 5%); format: functional; method in brief: as §1
# [16] = system: SK-OV-3; test: Induction of apoptosis in human SKOV3 cells assessed as chromatin condensation at 0.1 to 0.5 uM after 24 hrs by […] staining-based fluorescence microscopic analysis; format: functional, cell-based; method in brief: as §2
# [17] = system: SK-OV-3; test: Inhibition of spheroid growth in human SKOV3 cells at 0.5 uM after 72 hrs by phase contrast microscopic analysis; format: functional, cell-based
# Method in brief: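 SKOV-3 cells (5000/well) in ultra-low-attachment round-bottom wells, grown 2 days to form spheroids, then exposed for 72 h. Spheroid growth and surface area assessed by phase contrast microscopy.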
# [18] = system: SK-OV-3; test: Induction of oxidative stress in human SKOV3 cells assessed as ROS generation by measuring fluorescence intensity at 0.1 uM after 24 hrs by carboxy-H2DCFDA dye-based flow cytometric analysis (reference value: 100%); format: functional; method in brief: as §3
# [19] = system: SK-OV-3; test: Cell cycle arrest in human SKOV3 cells assessed as accumulation of cells at G2/M phase at 0.5 uM after 24 hrs by propidium iodide staining-based flow cytometric analysis (reference value: 14.7%); format: functional; method in brief: as §1
# [20] = system: SK-OV-3; test: Induction of apoptosis in human SKOV3 cells assessed as increase in caspase3 activity at 0.1 uM using Ac-DEVDpNA as substrate pretreated for 24 hrs followed by substrate addition and measured for 2 hrs by colorimetric analysis relative to control; format: functional; method in brief: as §6
# [21] = system: SK-OV-3; test: Induction of apoptosis in human SKOV3 cells assessed as increase in horse shoe shaped nuclei at 0.1 to 0.5 uM after 24 hrs by […] staining-based fluorescence microscopic analysis; format: functional, cell-based; method in brief: as §2
# [22] = system: PC-3; test: Cytotoxicity against human PC3 cells after 48 hrs by MTT assay; format: functional, cell-based; conditions: PC-3, 48 h; method in brief: as §4
# [23] = system: SK-OV-3; test: Cell cycle arrest in human SKOV3 cells assessed as accumulation of cells at G2/M phase at 0.2 uM after 24 hrs by propidium iodide staining-based flow cytometric analysis (reference value: 14.7%); format: functional; method in brief: as §1
# [24] = system: SK-OV-3; test: Cytotoxicity against human SKOV3 cells after 48 hrs by MTT assay; format: functional, cell-based; conditions: SK-OV-3, 48 h; method in brief: as §4
# [25] = species: Homo sapiens; test: Inhibition of F-actin polymerization in human SKOV3 cells assessed as decrease in F-actin extensions at 0.1 to 0.5 uM after 24 hrs by rhodamine-phalloidin/[…] staining-based confocal fluorescence microscopic analysis; format: cell-based; method in brief: as §5
# [26] = system: SK-OV-3; test: Induction of apoptosis in human SKOV3 cells assessed as increase in pyknotic nuclei at 0.1 to 0.5 uM after 24 hrs by […] staining-based fluorescence microscopic analysis; format: functional, cell-based; method in brief: as §2
# [27] = system: SK-OV-3; test: Induction of apoptosis in human SKOV3 cells assessed as disruption of mitochondrial membrane potential at 0.1 to 0.5 uM after 24 hrs by JC-1 dye-based fluorescence microscopic analysis; format: functional, cell-based
# Method in brief: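 SKOV-3 cells at 5×10^5 cells/mL, adhered overnight, exposed 24 h with DMSO-treated controls. Stained with JC-1 (5 µg/mL in PBS) 30 min at room temperature, washed, and imaged in red (J-aggregate) and green (monomer) channels by fluorescence microscopy at 20×.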
# [28] = system: SK-OV-3; test: Induction of apoptosis in human SKOV3 cells assessed as increase in caspase3 activity at 0.5 uM using Ac-DEVDpNA as substrate pretreated for 24 hrs followed by substrate addition and measured for 2 hrs by colorimetric analysis relative to control; format: functional; method in brief: as §6
compound,measurement,setting,value
COc1cc2c3c(c4cc(OC)c(OC)cc4c2cc1OC)C(c1cccc(C(F)(F)F)c1)C1=C(CCCC1=O)N3 (stereo not drawn),Activity,[1],19.3%
same,Activity,[2],Active
same,fold change (FC),[3],2
same,Activity,[4],Active
same,IC50,[5],18.5 µM
same,inhibition,[6],Active
same,Activity,[7],204.76%
same,Activity,[8],2.3%
same,Activity,[9],150.3%
same,fold change (FC),[10],2.45
same,Activity,[11],22.6%
same,IC50,[12],4.38 µM
same,selectivity ratio at 48 h,[13],77
same,IC50,[14],3.89 µM
same,Activity,[15],14.1%
same,Activity,[16],Active
same,inhibition,[17],Active
same,Activity,[18],128.5%
same,Activity,[19],37.9%
same,fold change (FC),[20],1.58
same,Activity,[21],Active
same,IC50,[22],11.8 µM
same,Activity,[23],33.5%
same,IC50,[24],0.24 µM
same,inhibition,[25],Active
same,Activity,[26],Active
same,Activity,[27],Active
same,fold change (FC),[28],3.78
